# Sampled rows, rich in hits. Any-hit rate of the full collection: about 1.5%.
# CaV13 ICDI inh: Primary screen for inhibitors of IQ motif and Ca2+-dependent inactivation inhibitor domain binding in CACNA1D, Förster resonance energy transfer in living cells, …. inhibition, % at 12.3 µM. hit rate 0.098% among 340,000. HEK cells, CFP/YFP FRET ICDI-IQ, plate reader, 10 min; percent FRET-ratio fall versus neutral wells. AID 743397;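 active means mean replicate inhibition of at least 30% and at least 1% of replicates passing that level; inconclusive means only one of the two criteria is met; inactive means neither criterion is met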
# Runt-CBFb FRET: blocks binding of human RUNX1 Runt domain to CBFb. Q01196+Q13951. Cerulean-Runt/Venus-CBFb FRET ratio 530/480, 1 h. inhibition, % at 20 µM. hit rate 0.46% among 220,000. AID 1496;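 active means inhibition over about 50% at 20 µM in the single-dose screen, limit read from the data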
# Target sequence (Q01196 whole entry, looked up, the tested form may be a part): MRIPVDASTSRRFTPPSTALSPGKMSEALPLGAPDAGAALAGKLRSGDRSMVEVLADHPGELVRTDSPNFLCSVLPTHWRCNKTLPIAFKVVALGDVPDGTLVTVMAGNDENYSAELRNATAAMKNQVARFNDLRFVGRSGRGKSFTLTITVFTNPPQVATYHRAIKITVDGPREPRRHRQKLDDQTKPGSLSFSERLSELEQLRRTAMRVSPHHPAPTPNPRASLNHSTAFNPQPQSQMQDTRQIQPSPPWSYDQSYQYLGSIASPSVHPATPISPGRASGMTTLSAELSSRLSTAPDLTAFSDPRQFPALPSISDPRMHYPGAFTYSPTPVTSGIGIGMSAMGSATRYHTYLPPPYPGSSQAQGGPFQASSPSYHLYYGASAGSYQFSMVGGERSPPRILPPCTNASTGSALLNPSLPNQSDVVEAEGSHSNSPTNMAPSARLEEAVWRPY
# Target sequence (Q13951 whole entry, looked up, the tested form may be a part): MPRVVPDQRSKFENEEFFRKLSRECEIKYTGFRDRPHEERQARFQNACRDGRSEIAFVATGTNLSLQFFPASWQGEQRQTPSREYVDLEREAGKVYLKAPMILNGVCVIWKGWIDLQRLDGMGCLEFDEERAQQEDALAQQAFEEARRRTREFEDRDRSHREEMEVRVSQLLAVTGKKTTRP
#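 test system = Cerulean-tagged RUNX1 Runt domain (FRET donor) fusion protein | reagent = Venus-CBFb binding partner, 100 nM | incubation = protein complex preformed 1 h, compound exposure 1 h, room temperature, dark | detection = FRET fluorescence | read-out basis = loss of energy transfer signal | controls = 5 µM unlabeled CBFb as full-inhibition high control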
# RanGTP-Imp inh: inhibitors of RanGTP-importin-beta interaction, primary screen, biochemical, FRET, CFP-Ran, YFP-importin-beta, homogeneous | cell-free CFP-Ran/YFP-importin-beta FRET ratio | inhibition, % (no concentration beside the values) | AID 2216 | hit rate 1.1% among 300,000;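 active means more than half of the replicate wells show a fall in the fluorescence ratio signal beyond about 16%, limit read from the data, passing the limit was not always enough; inconclusive means exactly half of the replicate wells pass the set limit; inactive means fewer than half of replicates pass the limit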
# Hck Nef HTS: human Hck-Nef kinase inhibition; P08631; AID 463187; Recombinant Hck-YEEI plus Nef, Z-Lyte FRET kinase assay; inhibition, % at 20 µM; hit rate 0.68% among 220,000;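 active means Hck-Nef kinase inhibition above about 50%, limit read from the data; inactive means inhibition below that limit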
# Runt-SMMHC FRET: blocks binding of human RUNX1 Runt domain to CBFb-SMMHC; hit rate 0.74% among 220,000; Q01196+Q13951; Cerulean-Runt/Venus-CBFb-SMMHC FRET ratio 530/480, 1 h; AID 1434; inhibition, % at 20 µM;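 active means mean inhibition across duplicate retests at 20 µM reaching about 50%, limit read from the data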;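 further: inhibitors lower the FRET ratio by blocking Runt binding to CBFb-SMMHC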
# YIC FRET counter: counter-screen: alters YIC FRET probe signal. IC50, µM. Purified YIC probe, intramolecular FRET ratio YFP/CFP. shares compounds with RanGTP-Imp inh. hit rate 40% among 1,000. AID 435026;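 active means fitted half-maximal inhibitory concentration no more than tenfold above the top dose tested; inconclusive means flat fit with 30 to 70% activity, or poor fit; inactive means half-maximal concentration beyond tenfold above the top dose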
# Hits are given with their value; - = inactive; ? = inconclusive; . = no result given; ! = repeats disagree.
SMILES,CaV13 ICDI inh,Runt-CBFb FRET,RanGTP-Imp inh,Hck Nef HTS,Runt-SMMHC FRET,YIC FRET counter
COc1cc(/C=N/OCC(=O)NC2CCCCC2C)ccc1OCc1ccc(Cl)cc1 (stereo unspecified),-,-,?,-,-,.
COc1ccc(/C=C/C(=O)NCc2cn(C)nc2C)cc1COc1ccc(Cl)cc1Br,-,-,-,-,-,.
CCOc1ccc(OCCC(=O)Nc2cccc(S(=O)(=O)N3CCCC3)c2)cc1,-,.,.,.,.,.
Cc1noc(C)c1NC(=O)N(C)C[C@@H]1Oc2ccc(N(C)C)cc2CC(=O)N([C@H](C)CO)C[C@H]1C,.,.,.,.,.,-
CCn1c(CNC(=O)c2ccco2)nnc1SCCOc1ccccc1,-,.,-,.,.,.
c1ccc2c(c1)nc(N1CCOCC1)c1nnnn12,-,-,?,-,-,.
Cc1nc2cc(C(=O)O)ccc2s1,-,-,-,-,-,.
CCCOC(=O)CSC1=C(C#N)C(c2ccccc2OCC)C(C#N)C(=O)N1 (stereo unspecified),-,-,21,-,-,-
CCOc1ccc(C)cc1S(=O)(=O)Nc1ccc(Cl)cn1,-,-,19,-,-,-
C[C@H](CO)N1C[C@H](C)[C@@H](CN(C)Cc2cccnc2)OCc2cnnn2CCCC1=O,-,.,.,.,.,.
CN(C)S(=O)(=O)c1ccc(N2CCCC2)c(C(=O)NC(c2ccccc2)c2ccccc2)c1,-,-,19,-,-,-
COc1ccc2cc(C(=O)c3ccccc3)c(=O)oc2c1,-,-,-,-,-,.
Cc1cc(N/N=C/c2ccc(O)cc2)c2cccc(C)c2n1,-,.,-,.,.,.
CCCc1n(CC(O)COCc2ccccc2)c2ccccc2[n+]1C (stereo unspecified),-,-,35,-,-,-
CN(C)c1ccc(/C=C/c2ccc3ccccc3n2)cc1,.,-,-,-,-,.
Cc1ccc(C2NC(=O)c3ccccc3N2)s1 (stereo unspecified),-,-,-,-,-,.
COc1cc([N+](=O)[O-])c(OC)cc1Nc1ccccc1C(=O)O,-,.,.,.,.,.
CCCCCN(C(=O)CN(C)Cc1ccc(OC)cc1OC)c1c(N)n(CCCC)c(=O)[nH]c1=O,.,-,20,-,-,-
Cn1cnc(S(=O)(=O)N2CCN(c3ccc(Cl)cc3)CC2)c1,-,.,17.6,.,.,-
CN(C)S(=O)(=O)c1cccc(NC(=O)CNC2CCCCC2)c1,-,-,27,-,-,-
CCCN(CCC)Cc1c(C(=O)N/N=C/CCc2ccccc2)nnn1-c1nonc1N,-,.,-,.,.,.
CCOC(=O)c1ccc2[nH]cc(C(C)=O)c(=O)c2c1,-,-,20.8,-,-,14
Cc1cc2cc3c(C)cc(=O)oc3c(C)c2o1,-,.,-,.,.,.
COc1ccc(Cl)cc1S(=O)(=O)Nc1noc2ccccc12,-,.,16,.,.,-
CN(C)S(=O)(=O)c1ccc(N2CCCC2)c(C(=O)NNC(=O)c2ccccc2)c1,-,.,.,.,.,.
SMILES,CaV13 ICDI inh,Runt-CBFb FRET,RanGTP-Imp inh,Hck Nef HTS,Runt-SMMHC FRET,YIC FRET counter
COC(=O)[C@@H]1[C@H]2C[C@H]3c4[nH]c5ccccc5c4CCN3C[C@@H]2CC[C@@H]1O,-,.,26!,.,.,-
O=C(Nc1cnc2ccccc2c1)c1cccc(-n2cnnn2)c1,-,-,18.7,-,-,-
O=C(NCc1ccccc1C(F)(F)F)C1CC(c2ccc(C(F)(F)F)cc2)=NO1 (stereo unspecified),-,-,17,-,-,-
C=C(C)Cn1c(SCC(=O)O)nnc1-c1ccc(OC)cc1,-,-,22,-,-,-
Cc1ccc(Nc2cc(C)nn2-c2nc(C)cc(C)n2)cc1,-,-,24,-,-,-
O=C(c1ccco1)c1cc2c(ccc3ccccc32)oc1=O,-,-,24,-,-,21
CS(=O)(=O)c1nsc2nc(=O)c(/C=C3\C=Nc4ccccc43)c(N)n12,-,-,25,-,73,20
C=CCn1c(O)c(N=NC(=S)Nc2ccccc2F)c2cc(S(=O)(=O)N3CCOCC3)ccc21,-,-,18,-,-,-

# Screening results (PubChem)
